Screening results from PubChem BioAssay.
ROMK mod = modulators of human ROMK potassium channel; Tet-inducible ROMK, thallium flux fluorescence; actives lie on both sides; hit rate 2% among 130,000; B-score at 10 µM; AID 1918; P48048;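 active = signal ratio slope over the read window, or its plate-corrected B-score, at least 3 SD from the plate mean, either direction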;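 note: B-score of the F/F0 ratio slope over 7 to 12 s after thallium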
Lmaj promast = inhibitors of Leishmania major promastigote growth; AID 1063; Leishmania major promastigotes, resazurin fluorescence viability; hit rate 9% among 200,000; inhibition, % at 10 µM; in the data active = inhibition above about 50%;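 note: promastigotes grown with compound for 44 hours at 28 °C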
Diaphorase act = counter-screen for diaphorase-based assays: diaphorase activators and chemical reducers. activation factor at 20 µM. hit rate 0.005% among 190,000. Diaphorase/resazurin coupled assay, resorufin fluorescence, 16 min; hits give high values; 1 = vehicle wells, 0 = NADH-free wells;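 active = diaphorase activity raised at least twofold by the compound at 20 µM; inactive = activation factor below 2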
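System – purified diaphorase enzyme from Clostridium kluyveri · Input – enzyme 0.07 U/mL final · Also added – final NADH 0.114 mM, resazurin 0.1 mM · Measured by – fluorescence of resorufin, 544 nm excitation, 590 nm emission · Timing – 16 min enzyme reaction, ambient temperature · Measure – resorufin increase flagging diaphorase activators or reducers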
Cl transport mod = modulators of human KCC2 chloride dependent transport. Q9H2X9. KCC2 cells, thallium flux FluoZin-2 fluorescence. B-score of Tl+ flux slope (higher = more flux/activation; lower = inhibition) at 10 µM. hit rate 2.2% among 190,000. AID 1456;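 active = thallium flux slope and its plate-corrected score both differing from the plate sample mean at a set confidence after two filtering rounds, in either direction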;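 note: slope of fluorescence scaled to starting intensity during 10 to 20 s after thallium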
Target sequence (Q9H2X9 whole entry, looked up): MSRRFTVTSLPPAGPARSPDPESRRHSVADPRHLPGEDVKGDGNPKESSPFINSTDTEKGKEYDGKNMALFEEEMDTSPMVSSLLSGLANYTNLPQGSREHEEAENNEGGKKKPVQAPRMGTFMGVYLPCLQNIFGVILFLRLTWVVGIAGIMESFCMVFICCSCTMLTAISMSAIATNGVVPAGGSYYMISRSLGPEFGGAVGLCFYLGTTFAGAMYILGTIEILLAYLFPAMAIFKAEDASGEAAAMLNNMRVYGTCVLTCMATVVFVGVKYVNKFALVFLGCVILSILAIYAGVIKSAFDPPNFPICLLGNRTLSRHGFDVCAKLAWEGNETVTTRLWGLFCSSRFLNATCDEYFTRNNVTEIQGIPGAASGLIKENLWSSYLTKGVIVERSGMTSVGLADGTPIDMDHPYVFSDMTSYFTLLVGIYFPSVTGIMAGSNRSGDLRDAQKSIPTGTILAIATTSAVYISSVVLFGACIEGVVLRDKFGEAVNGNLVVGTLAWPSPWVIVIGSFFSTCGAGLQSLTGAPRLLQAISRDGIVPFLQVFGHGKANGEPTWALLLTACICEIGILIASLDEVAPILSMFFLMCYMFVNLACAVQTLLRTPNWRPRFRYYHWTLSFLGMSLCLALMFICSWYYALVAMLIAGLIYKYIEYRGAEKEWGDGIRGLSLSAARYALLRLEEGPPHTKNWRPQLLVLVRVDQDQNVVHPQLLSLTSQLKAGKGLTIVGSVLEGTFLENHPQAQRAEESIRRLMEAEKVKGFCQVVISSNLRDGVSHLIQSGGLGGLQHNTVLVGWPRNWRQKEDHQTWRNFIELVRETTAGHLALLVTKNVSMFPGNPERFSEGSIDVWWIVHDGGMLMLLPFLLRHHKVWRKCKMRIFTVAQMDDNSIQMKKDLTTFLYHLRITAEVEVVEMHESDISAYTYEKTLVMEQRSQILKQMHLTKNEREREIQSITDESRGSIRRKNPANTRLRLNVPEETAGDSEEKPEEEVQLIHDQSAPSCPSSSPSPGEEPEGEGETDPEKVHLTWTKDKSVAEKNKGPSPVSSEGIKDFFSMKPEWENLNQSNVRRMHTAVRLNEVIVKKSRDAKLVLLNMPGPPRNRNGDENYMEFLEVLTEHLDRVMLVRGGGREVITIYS
WT yeast gro inh = growth inhibition of WT yeast, mitochondrial fusion screen | mitochondrial fusion phenotypic screen, WT strain | inhibition, % at 10 µM | hit rate 2.1% among 190,000; in the data active = inhibition above about 58%; tested in S. cerevisiae
Diaphorase inh = inhibits diaphorase or chemically oxidizes, flagging diaphorase assay artifacts; inhibition, % at 20 µM; hit rate 0.69% among 190,000; diaphorase resazurin-to-resorufin fluorescence, NADH, 16 min; bacterial (C. kluyveri) enzyme, not human; AID 1217;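 active = primary screen inhibition at 20 µM above a set limit, cut at about 50% in these data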
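Test system: diaphorase enzyme from Clostridium kluyveri; amount: diaphorase at 0.14 U/mL in enzyme working solution; detection: fluorescence of resorufin formed from resazurin, Ex 544/Em 590 nm; times: reaction incubation of 16 min at room temperature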
Of the large screens only hits and unclear results are named; the others gave an inactive call. Sampled rows, rich in hits. Any-hit rate of the full collection: about 12%.

Cc1nc(N)ncc1Sc1ccccc1	none (no result: ROMK mod, Lmaj promast, Diaphorase act, WT yeast gro inh, Diaphorase inh)
CC1CN(C(=O)COC(=O)c2ccc(Cl)nc2)CC(C)O1 (configuration not stated)	none
Cc1cc(C)n2nc(C(=O)NCCc3ccccc3)nc2n1	none
COC(=O)c1ccc(Cl)c(NC(=O)c2ccc(-c3ccccc3)cc2)c1	none
COc1cccc2sc(NC(=O)c3ccc(S(=O)(=O)N4CCOCC4)cc3)nc12	Lmaj promast 51.5 (no result: ROMK mod)
Cc1ccc2nc(N/C(N)=N/S(=O)(=O)c3ccc([N+](=O)[O-])cc3)nc(C)c2c1	Lmaj promast 99
CCN1/C(=C/c2ccc3cc(C)ccc3[n+]2C)Sc2ccc3sccc3c21	Lmaj promast 101, WT yeast gro inh 95 (no result: Diaphorase act, Diaphorase inh)
COc1c([N+](=O)[O-])c(=O)n(-c2ccccc2)c2ccccc12	none
CC(Cl)C(=O)NNc1cccc(Cl)n1 (configuration not stated)	WT yeast gro inh 58.3 (no result: ROMK mod)
CCOC(=O)Cc1c(C)nc2c(-c3ccc(Cl)cc3)c(C)[nH]n2c1=O	Lmaj promast 95 (no result: ROMK mod, Cl transport mod)
Cc1ncc(CN2CCC(CO)(CCOc3ccccc3)CC2)s1	none (no result: ROMK mod, Lmaj promast, Diaphorase act, WT yeast gro inh, Diaphorase inh)
NS(=O)(=O)c1ccc(CCNC(=O)C2CCN(S(=O)(=O)c3ccc(Br)s3)CC2)cc1	none
Cc1cc(C(=O)N/N=C/c2ccco2)c2ccccc2n1	none (no result: ROMK mod)
c1ccc(-n2ncc3c(NCCCN4CCOCC4)ncnc32)cc1	none
CC(=O)N1CCN(C(=S)c2cccc([N+](=O)[O-])c2)CC1	none
CCC1CCCCN1C(=S)NC(=O)c1ccc([N+](=O)[O-])cc1 (configuration not stated)	Cl transport mod 46 (no result: ROMK mod)
Clc1ccc(NC2(c3nnnn3C3CCCCC3)CCCCC2)cc1	none
COc1ccc(C(=O)N2CCOC2CNC(=O)C(=O)NCc2ccc(Cl)cc2)cc1 (configuration not stated)	none
OCCN1CCN(c2ncnc3c2c(-c2ccccc2)cn3-c2ccc(F)cc2)CC1	none
Cc1cccc(OCc2nnc(SCC(=O)N3CC(=O)Nc4ccccc43)o2)c1	none (no result: Cl transport mod)
O=C(NCc1ccco1)C1CCN(C(=O)c2cc3sccc3n2Cc2ccc(Cl)cc2)CC1	Lmaj promast 65, WT yeast gro inh 61
O=C(CSc1nc2c(sc3ccccc32)c(=O)n1CCCN1CCOCC1)NC1CCCC1	none (no result: Cl transport mod)
CC[C@@H](C)[C@H](NC(=O)OC(C)(C)C)c1nnc(S(=O)(=O)Cc2cc(C)ccc2C)o1	Cl transport mod -6.4, WT yeast gro inh 66
O=C1C2C3C=CC(C3)C2C(=O)N1c1ccccc1OS(=O)(=O)c1ccccc1 (configuration not stated)	Lmaj promast 63
COc1ccc(-c2oc3c(CC=C(C)C)c(O[C@@H]4O[C@H](CO)[C@@H](O)[C@H](O)[C@H]4O)cc(O)c3c(=O)c2O[C@@H]2O[C@@H](C)[C@H](O)[C@@H](O)[C@H]2O)cc1	none (no result: ROMK mod, Lmaj promast)
O=C(NC(=S)NCC1CCCO1)c1ccc([N+](=O)[O-])cc1 (configuration not stated)	Lmaj promast 52 (no result: ROMK mod)
CN(C)S(=O)(=O)N1CCN(CC(O)COc2ccc3cc(Br)ccc3c2)CC1 (configuration not stated)	WT yeast gro inh 98 (no result: ROMK mod)
CN(Cc1ccccc1)C(=O)CCn1c(=O)oc2ccccc21	none (no result: ROMK mod)
CSc1ccccc1NC(=O)CN(C)C(C)C(=O)Nc1ccc(C#N)cc1 (configuration not stated)	Lmaj promast 56
FC(F)(F)c1cccc(N2CCN(Cc3cccnc3)CC2)c1	Lmaj promast 88 (no result: ROMK mod)
Cc1nn(C)c(Cl)c1CN1CCC(CO)(CCOc2ccccc2)CC1	Lmaj promast 72
COc1ccc(CN2CCC(C(=O)N(C)CCc3ccc(OC)c(OC)c3)CC2)c(OC)c1	none (no result: ROMK mod)
CCOC(=O)C1CCN(Cc2ccc(F)c(Br)c2)CC1	Lmaj promast 76.7 (no result: ROMK mod)
COC(=O)c1c(C)oc2ccc(N(C(=O)c3ccncc3)S(=O)(=O)c3ccc(C)cc3)cc12	none
COc1cccc(CC2(CO)CCN(Cc3cn(C)nc3C)CC2)c1	Lmaj promast 75.0
COCCNC(=O)C1CCN(S(=O)(=O)c2c(C)noc2/C=C/c2cccs2)CC1	none (no result: Lmaj promast, Diaphorase act, WT yeast gro inh, Diaphorase inh)
COc1ccc(NC(=O)C2CC(=O)N/C(=N/N=C/c3ccco3)S2)cc1 (configuration not stated)	none (no result: Lmaj promast, Diaphorase act, WT yeast gro inh, Diaphorase inh)
CCC(CC)C(=O)Nc1ccc(Cl)c(Cl)c1	none
CCCCCCC(=O)Nc1nc(C)c(-c2csc(Nc3cc(OC)ccc3OC)n2)s1	Lmaj promast 71 (no result: ROMK mod)
COc1cc2cc(CN(Cc3cccs3)C(=S)Nc3cccc(C)c3)c(=O)[nH]c2cc1OC	Lmaj promast 88
COc1ccc(C(NC(=O)N2CC(C)OC(C)C2)C(Cl)(Cl)Cl)cc1F (configuration not stated)	none (no result: ROMK mod)
Cc1ccc(CN2CCNC(=O)C2CC(=O)NCC(F)(F)F)o1 (configuration not stated)	none
COCCN1C(=S)NC(c2cccc(C(F)(F)F)c2)C(C(=O)N2CCOCC2)=C1C (configuration not stated)	none
CCOC(=O)c1sc(NC(=O)c2cccc(S(=O)(=O)N3c4ccccc4CC3C)c2)cc1C (configuration not stated)	Lmaj promast 62
COCCOC(=O)C1=C(C)NC2=C(C(=O)CC(C)(C)C2)C1c1cc2c(cc1Br)OCO2 (configuration not stated)	none (no result: Cl transport mod, WT yeast gro inh)
COc1ccccc1C(=O)OCC(=O)Nc1cc(S(=O)(=O)N2CCOCC2)ccc1N1CCCC1	none
N/C(=N\OC(=O)c1ccccc1Cl)c1ccccn1	none (no result: ROMK mod, Cl transport mod)
CCCOc1ccc(C(=O)NCCC(=O)NCCCC(=O)OCC)cc1	none (no result: ROMK mod, Cl transport mod)
OCCN1CCN(C2Cc3cc(Cl)ccc3Sc3ccc(Cl)cc32)CC1 (stereo not drawn) (tested in a mixture with another compound)	Lmaj promast 55
COc1ccc(-c2nnc(SCc3cc(C)cc(C)c3)o2)cc1	WT yeast gro inh 64 (no result: ROMK mod)
CC(C)(C)c1ccc(S(=O)(=O)N2CC(=O)Nc3ccccc32)cc1	none
OC(COCc1ccccc1)CN1CCN(c2ccccc2F)CC1 (configuration not stated)	Lmaj promast 52 (no result: ROMK mod)
Cc1ccc(S(=O)(=O)N(C(=O)c2ccncc2)c2ccc(OC(=O)c3ccncc3)c3ccccc23)cc1	Lmaj promast 97.9 (no result: ROMK mod)
CCOC(=O)Cc1csc(NC(=S)NC(=O)c2ccc(C)cc2)n1	Cl transport mod 55 (no result: ROMK mod)
COc1ccccc1CN(Cc1nc2ccccc2c(=O)[nH]1)C(=O)Nc1cccc(C)c1	Lmaj promast 85.8
COc1cccc(-n2nnc3c(=O)n(CC(=O)N4CCCc5ccccc54)cnc32)c1	Lmaj promast 71.4 (no result: ROMK mod)
Cc1nc([N+](=O)[O-])c(N2CCN(Cc3ccccc3)CC2)n1Cc1ccccc1	none (no result: ROMK mod)
COC(C[C@@H]1O[C@@H]1[C@@H](O)[C@@H](C)OCc1ccccc1)OC	none (no result: ROMK mod, Lmaj promast, Diaphorase act, WT yeast gro inh, Diaphorase inh)
O=C(O)CCCN1C(=O)C2C3CC(C2C1=O)C1C(c2ccccc2)c2sc(=O)n(-c4ccccc4)c2SC31 (configuration not stated)	none
